C8 TRAIL sens: viability loss with TRAIL in NB7+C8 cells, primary screen, TRAIL sensitizer project, cell-based, ATPlite luminescence. inhibition (viability loss, TRAIL sensitization), % at 10 µM. 360,000 tested, 1% active. AID 624354, 2012;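 active = compounds causing at least 50% loss of cell viability in the single-dose screen, relative to plate controls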
PPC-1+TRAIL kill: compounds killing PPC-1 cancer cells with TRAIL present, primary screen, TRAIL potentiator project, ATPLite luminescence, uHTS. PPC-1 cells + TRAIL, ATPLite viability luminescence. 220,000 tested, 0.41% active. AID 1443, 2008. cell killing (% activity), % at 4 µM or 5 µM;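 active = cell killing above 50% in the first pass at 4 µM, then a duplicate retest at 5 µM averaging 50% or more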;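 note: plate controls were cells with TRAIL plus DMSO for no effect and medium-only wells lacking cells for full effect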
iPSC survival up: enhancers of single-cell hiPSC survival, primary screen, ATPlite luminescence | 360,000 tested, 0.044% active | survival enhancement, % at 20 µM | 100% = ROCK inhibitor wells, 0% = DMSO | AID 602274, 2012; in the data active = survival enhancement above about 18%;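 note: cells exposed to compounds for 16 hours before the ATP read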
FLuc inhib CS: firefly luciferase enzyme inhibitors, primary screen, artefact control for luciferase-based inhibitor screens, biochemical, luminescence, ATPLite; Luciferin 4-monooxygenase (Photinus pyralis), P08659; 10 min; inhibition, % at 10 µM; 200,000 tested, 1.5% active; AID 1006, 2008;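 active = inhibition above about 50% when tested at 10 µM, limit read from the data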
Target sequence (P08659 whole entry, looked up): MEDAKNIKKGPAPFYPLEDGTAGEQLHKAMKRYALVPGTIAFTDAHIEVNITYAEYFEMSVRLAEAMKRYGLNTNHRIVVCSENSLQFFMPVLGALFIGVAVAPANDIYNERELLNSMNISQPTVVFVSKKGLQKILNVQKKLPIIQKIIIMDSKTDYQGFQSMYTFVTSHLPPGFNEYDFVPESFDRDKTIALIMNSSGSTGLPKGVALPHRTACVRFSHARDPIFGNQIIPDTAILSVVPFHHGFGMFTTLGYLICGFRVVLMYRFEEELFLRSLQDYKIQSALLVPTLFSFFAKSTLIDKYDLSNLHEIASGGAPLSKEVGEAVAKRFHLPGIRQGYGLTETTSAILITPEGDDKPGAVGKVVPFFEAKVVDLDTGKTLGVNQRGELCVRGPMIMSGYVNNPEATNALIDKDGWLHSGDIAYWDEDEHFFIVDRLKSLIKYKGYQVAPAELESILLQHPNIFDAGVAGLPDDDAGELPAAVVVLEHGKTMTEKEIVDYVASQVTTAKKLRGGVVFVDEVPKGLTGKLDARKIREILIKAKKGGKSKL
FLuc stim CS: FLuc activators, initial screening, artefact control for FLuc-dependent activation tests, biochemical, ATPlite luminescence | activation factor at 10 µM | ATPlite luciferase biochemical, 10 min; 0 = ATP-free wells, 1 = DMSO control | Luciferin 4-monooxygenase (Photinus pyralis), P08659 | 200,000 tested, under 10 active;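 active = luciferase activation factor, scaled between plate controls, of at least 2 with compound at 10 µM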
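System: cell-free luciferase reagent; medium: PBS as buffer for the ATP substrate; doses: test compounds dosed from 2 mM stocks in 100% DMSO; incubation: 10 min, room temperature; measured by: luminescence from luciferase reaction; read-out: luciferase activation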
MIN6 prolif-1: inducers of MIN6 beta-cell proliferation, primary screen, ATP luminescence, uHTS; MIN6 cells proliferation, ATPlite luminescence, 48 h; cells starved in 0.2% serum; 100% = growth in 10% serum; proliferation, % at 10 µM; 330,000 tested, 0.29% active;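 active = compounds whose signal lies at least 3.5 SD above the mean of all wells on their plate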;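 note: 0% = DMSO-treated cells in low-serum medium and 100% = 10% serum control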
MIN6 prolif-2: inducers of beta-cell proliferation in MIN6, confirmation, MIN6 cells, mouse; shares compounds with MIN6 prolif-1; ATPlite luminescence, 48 h; cells kept in 0.2% serum; scaled between 0.2% and 10% serum; proliferation increase, % at 50 µM; AID 463095, 2010; 920 tested, under 10 active;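 active = proliferation increase above 40% at any of the four tested concentrations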
* hit, by the source's call; . = no result shown. Only some compounds are listed: those with a hit (about 1.8% of all), similar ones and a draw of the others.

SMILES	C8 TRAIL sens	PPC-1+TRAIL kill	iPSC survival up	FLuc inhib CS	FLuc stim CS	MIN6 prolif-1	MIN6 prolif-2
CCN(CC)CCCC1(CN)OCCc2ccccc21 (centres undefined)	1	18	0	-4	1	8.4*	0
CCc1nc(SCC(=O)N2CCCc3ccccc32)c2oc3ccccc3c2n1	30	4	0	-6	1.1	15*	-6
CC1(C)CC(=O)C2=C(C1)NC(Nc1nc3ccccc3o1)=NC2c1ccccn1 (centres undefined)	-39	1	0	-7	1.1	-5	.
Cc1cc(C(=O)OCc2nc3ccccc3s2)c(C)o1	4	7	2	1	1	8.7*	-4
CC(C)C[C@H](NC(=O)NCc1ccc(Cl)cc1)C(=O)O	-4	16	2	-3	1	10*	-2
CC(=O)NC(c1cccc(F)c1)c1nc(-c2csc3ccccc23)cs1 (centres undefined)	26	.	8	.	.	.	.
O=C(/C=C/c1ccc(F)cc1)c1ccccc1Br	12	29	-2	3	1	-7	.
COc1cccc(Cn2c(=O)c3[nH]cnc3n(-c3ccccc3C)c2=O)c1	5	19	4	.	.	14*	2
CCOC(=O)c1c(C)nc2sc3c(c2c1-c1ccc(OC)cc1)NC(c1ccccc1)NC3=O (centres undefined)	15	28	26*	1	1	9.2*	8
COc1cc2[nH]c(=O)n(CCCCCC(=O)NC3CCCC3)c(=O)c2cc1OC	-12	.	-1	.	.	5.7*	-2
CC1CCCC(NC(=O)C2c3ccccc3C(=O)N2Cc2cccs2)C1C (centres undefined)	2	25	0	-2	1	0.0*	-6
Cc1ccc(S(=O)(=O)NCC(=O)NC2CC2)cc1	2	.	0	.	.	11*	0
Cc1ccc(-c2cn(-c3ccccc3)c(SCC(N)=O)n2)cc1C	-10	-3	2	5	0.9	7.6*	-6
O=C(NCc1cccs1)c1cccnc1Cl	-1	20	1	-6	1.1	0.0*	1
CN(CC(=O)Nc1ccccc1Br)C(=O)c1n[nH]c2ccccc12	8	.	-1	.	.	-1	.
CCOc1ccc(NC(=O)c2ccc(NC(=O)c3ccc(NC(N)=O)cc3)cc2)cc1	-10	.	0	.	.	1	.
Cc1ccc(SCc2cn3ccccc3n2)cc1	21	23	0	.	.	-2	.
Cc1ccc(NC(=O)C(c2ccccc2)N2CCN(CC(=O)N3CCOCC3)CC2)cc1Cl (centres undefined)	7	.	0	.	.	2	.
Cc1ccccc1Nc1nnc(SCC(=O)NCc2ccco2)s1	-4	15	2	-7	1.1	-3	.
CCN(C(=O)COC(=O)c1nc(Cl)ccc1Cl)c1c(N)n(Cc2ccccc2)c(=O)[nH]c1=O	10	.	0	.	.	.	.
Cc1cccc(S(=O)(=O)NC(=O)C2(C)CCN2C(=O)c2c(C)noc2C)c1 (centres undefined)	-10	.	4	.	.	.	.
CC1(C)CN(c2ccc(C(=O)c3ccccc3)cc2)C1=O	-1	7	-1	-2	1	7.8*	-1
Cc1ccc(Nc2nc(-c3ccccc3)cs2)nc1	43	.	-1	.	.	-5	.
COc1ccc(NC(=O)c2cccc([N+](=O)[O-])c2)cc1	-1	0	-1	6	0.9	-2	.
O=C(COc1ccccc1[N+](=O)[O-])Nc1cccc(S(=O)(=O)N2CCCC2)c1	-8	.	1	.	.	-5	.
SMILES	C8 TRAIL sens	PPC-1+TRAIL kill	iPSC survival up	FLuc inhib CS	FLuc stim CS	MIN6 prolif-1	MIN6 prolif-2
CCN(CC)S(=O)(=O)c1cccc(-c2nnc(SCC(=O)c3cc(C)n(C)c3C)o2)c1	6	-9	-1	-7	1.1	12*	1
Cc1sc(N)nc1-c1ccc2c(c1)OCCO2	-1	.	0	.	.	3	.
O=c1[nH]c(-c2cccnc2)nc2sc(-c3ccccc3)cc12	-4	20	-1	32	0.7	-5	.
CCN(CC(=O)Nc1c(F)cccc1F)C(=O)Cn1[nH]c(=O)c2ccccc2c1=O	-8	.	-1	.	.	11*	0
CCOc1ncccc1C(=O)OC(C)C(=O)Nc1ccc(N2CCOCC2)cc1 (centres undefined)	-7	.	-2	.	.	10*	4
O=C(COC(=O)COc1ccccc1[N+](=O)[O-])Nc1ccc2c(c1)OCO2	-13	.	1	.	.	2	.
Cc1ccc(C(C(=O)NC2CCCCC2)N(CC2CCCO2)C(=O)CNC(=O)c2ccco2)cc1 (centres undefined)	3	7	-1	2	1	5.5*	-1
O=C(NNC1=NCCC1)c1cccc(Br)c1	6	31	-2	-3	1	9.7*	4
CCSc1nnc(NC(=O)CSc2nc3c(cc2C#N)CCCC3)s1	39	31	-2	9	0.9	-4	.
C=CCNc1nc(N)c([N+](=O)[O-])c(NCc2ccccc2)n1	-16	.	0	.	.	8.3*	2
NS(=O)(=O)c1ccc(NC(=S)NCc2ccccc2Cl)cc1	-10	-1	0	-2	1	5.3*	-6
CC(C)c1ccc(N(CC(=O)NCCCN2CCOCC2)S(=O)(=O)c2ccccc2)cc1	-6	.	0	.	.	1	.
CC(=O)c1cnc2cc(-c3ccccc3)nn2c1C	18	23	-2	25	0.8	-2	.
CC1=C(c2ccccc2)C(=S)NC(C)(C)C1	-25	-6	1	.	.	5.6*	-2
CC1(C(=O)NS(=O)(=O)c2ccccc2)CCN1C(=O)CC1CCCC1 (centres undefined)	-5	.	4	.	.	.	.
COc1cccc2cc(-c3cn4ccc(C)cc4n3)c(=O)oc12	-2	.	-3	.	.	-1	.
COc1ccccc1N1CCN(c2cc(N3CCCC3)nc(C)n2)CC1	5	22	0	-2	1	0	.
O=c1cc(CN2CCN(c3ccc(Cl)c(Cl)c3)CC2)c2ccccc2o1	1	.	2	.	.	.	.

Source: PubChem (Sanford-Burnham Center for Chemical Genomics)
